Experimental data reported in ChEMBL document CHEMBL2311256, “Design and synthesis of biaryl aryl stilbenes/ethylenes as antimicrotubule agents” (Eur J Med Chem, 2013).
Activity calls are given as the source filed them. The rule behind the calls is not given here.

How the values were obtained:
[1] = organism: Bos taurus; test: Inhibition of bovine brain tubulin polymerization at 5 uM by fluorescence assay
[2] = tested on: DU-145; test: Cytotoxicity against human DU145 cells after 48 hrs by MTT assay; format: functional, cell-based; conditions: DU-145, 48 h
Summary of the method: (§1)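 Cells given 24 h settling, then 48 h continuous exposure to 1, 10, 100 and 1000 µM in triplicate wells. A549, SK-N-SH and HeLa grown in DMEM with 10% FBS; DU145 in MEM with non-essential amino acids, 1 mM pyruvate, insulin and 10% FBS; all at 37 °C, 5% CO2. Read-out was MTT (60 min, 37 °C), DMSO elution, 560 nm. IC50 = 50% absorbance reduction versus control, mean ± SD of three experiments.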

[3] = tested on: SK-N-SH; test: Cytotoxicity against human SK-N-SH cells after 48 hrs by MTT assay; format: functional, cell-based; summary of the method: as §1
[4] = tested on: HeLa; test: Cytotoxicity against human HeLa cells after 48 hrs by MTT assay; format: functional, cell-based; summary of the method: as §1
[5] = tested on: A549; test: Cytotoxicity against human A549 cells after 48 hrs by MTT assay; format: functional, cell-based; conditions: A549, 48 h; summary of the method: as §1
[6] = tested on: HeLa; test: Induction of cyclin B1 expression in human HeLa cells at 1 uM after 24 hrs by immunoblotting; format: functional, cell-based
Summary of the method: (§2)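 HeLa seeded at 1 × 10^5 cells/well and treated 24 h. Cells washed with PBS, lysed in 1X SDS sample buffer, run on SDS-PAGE and transferred to nitrocellulose. Blots probed with anti-cyclin B1 (1:1500) and HRP goat anti-rabbit secondary (1:5000), detected by enhanced chemiluminescence.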

[7] = molecular target: T1, Tubulin (Homo sapiens) (UniProt P68371+Q9H4B7+P0DPH7+P68366+Q13509+Q71U36+P04350+Q3ZCM7+P07437+P68363+Q9BQE3+Q6PEY2+Q13885+Q9BVA1+Q9BUF5); test: Inhibition of tubulin polymerization in human HeLa cells assessed as tubulin polymerized fraction at 1 uM after 24 hrs by immunohistochemistry analysis; format: cell-based
[8] = tested on: HeLa; test: Induction of cyclin B1 expression in human HeLa cells at 10 uM after 24 hrs by immunoblotting; format: functional, cell-based; summary of the method: as §2
[9] = molecular target: T1, Tubulin (Homo sapiens); test: Inhibition of tubulin polymerization in human HeLa cells assessed as tubulin soluble fraction at 10 uM after 24 hrs by immunohistochemistry analysis; format: cell-based
[10] = molecular target: T1, Tubulin (Homo sapiens); test: Inhibition of tubulin polymerization in human HeLa cells assessed as tubulin cytoskeleton at 10 uM after 24 hrs by immunohistochemistry analysis; format: cell-based
Summary of the method: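 HeLa on coverslips treated 24 h at 10 µM, then fixed in 3.5% formaldehyde/PBS for 10 min and permeabilized with 0.5% Triton X-100/0.05% Tween-20. Blocked in 2% BSA, stained with anti-tubulin (1:200, 4 h, RT) and FITC anti-mouse secondary (1:500, 1 h), DAPI counterstain. Imaged by fluorescence microscopy; five fields of view.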

[11] = tested on: HeLa; test: Antimitotic activity in human HeLa cells assessed as accumulation at G2/M phase at 10 uM after 24 hrs by flow cytometry analysis (reference value: 19.4%); format: functional
Summary of the method: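 Cells treated 24 h at 10 µM, trypsin-EDTA harvested, fixed in ice-cold 70% ethanol at 4 °C for 30 min, then stained 30 min in propidium iodide (0.2 mg) plus RNase A (2 mg) per 1 mL. DNA content of 20,000 events measured by flow cytometry, and the percentage of cells in G2/M quantified against untreated and DMSO controls.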

[12] = Inhibition of bovine brain tubulin polymerization by fluorescence assay; design: species or system Bos taurus
[13] = molecular target: T1, Tubulin (Homo sapiens); conditions: HeLa, 1 uM

inhibition [1] [%]	inhibition [7]	inhibition [9]	inhibition [10]	IC50 [12] [µM]	inhibition [13]	SMILES	IC50 [2] [µM]	IC50 [3] [µM]	IC50 [4] [µM]	IC50 [5] [µM]	Activity [6]	Activity [8]	Activity [11] [%]
26						COc1ccc(/C=C/c2cc(OC)c(OC)c(OC)c2-c2ccc(Cl)cc2)cc1	35	15	49	30			
47						COc1cc(/C=C/c2ccc(C)cc2)c(-c2ccccc2)c(OC)c1OC	101	31	45	54			
33						COc1ccc(/C=C/c2cc(OC)c(OC)c(OC)c2-c2ccc(C(C)(C)C)cc2)cc1	45	30	28	32			
40						C=C(c1ccc(OC)cc1)c1cc(OC)c(OC)c(OC)c1-c1ccc(Cl)cc1	33	15	30	29			
55			Active	9.2		COc1ccc(/C=C/c2cc(OC)c(OC)c(OC)c2-c2ccc(F)c(F)c2)cc1	7.5	6.9	9.2	7.5		Active	71.16
48						COc1ccc(/C=C/c2cc(OC)c(OC)c(OC)c2-c2ccc(F)c(C)c2)cc1	23	19	17	18			
62		Active	Active	6.8		COc1ccc(/C=C/c2cc(OC)c(OC)c(OC)c2-c2ccc3c(c2)OCO3)cc1	7.3	8	8.7	6.3		Active	73.02
22						COc1ccc(/C=C/c2cc(OC)c(OC)c(OC)c2-c2ccccc2)cc1	51	11	26	36			
50						COc1ccc(/C=C/c2cc(OC)c(OC)c(OC)c2-c2ccc3ccccc3c2)cc1	32	16	13	14			
53			Active	11.2		C=C(c1ccc(OC)cc1)c1cc(OC)c(OC)c(OC)c1-c1ccc(F)c(F)c1	6.8	7.5	5.9	6.5		Active	70.02
33						COc1ccc(/C=C/c2cc(OC)c(OC)c(OC)c2-c2ccc(OC)c(OC)c2)cc1	34	42	45	28			
20						COc1ccc(/C=C/c2cc(OC)c(OC)c(OC)c2-c2ccc(OC)cc2)cc1	34	36	19	35			

The next lines start with the compound.

SMILES	inhibition [1] [%]	inhibition [7]	inhibition [9]	inhibition [10]	IC50 [12] [µM]	inhibition [13]	IC50 [2] [µM]	IC50 [3] [µM]	IC50 [4] [µM]	IC50 [5] [µM]	Activity [6]	Activity [8]	Activity [11] [%]
C=C(c1ccccc1)c1cc(OC)c(OC)c(OC)c1-c1ccccc1	40						36	34	42	17			
CC(=O)O[C@H]1C(=O)[C@@]2(C)[C@H]([C@H](OC(=O)c3ccccc3)[C@]3(O)C[C@H](OC(=O)[C@H](O)[C@@H](NC(=O)c4ccccc4)c4ccccc4)C(C)=C1C3(C)C)[C@]1(OC(C)=O)CO[C@@H]1C[C@@H]2O		Active									Active		
C=C(c1ccc(Cl)cc1)c1cc(OC)c(OC)c(OC)c1-c1ccccc1	51						29	25	34	40			
C=C(c1ccc(OC)cc1)c1cc(OC)c(OC)c(OC)c1-c1ccc2c(c1)OCO2	56		Active	Active	8.6		6	6.1	5.4	5		Active	73
C=C(c1ccc(OC)cc1)c1cc(OC)c(OC)c(OC)c1-c1ccc(C(C)(C)C)cc1	23						39	24	39	27			
C=C(c1ccc(C(F)(F)F)cc1)c1cc(OC)c(OC)c(OC)c1-c1ccccc1	49						31	13	32	48			
C=C(c1ccc(C)cc1)c1cc(OC)c(OC)c(OC)c1-c1ccccc1	32						28	31	28	35			
COc1cc(/C=C/c2ccccc2)c(-c2ccccc2)c(OC)c1OC	41						82	63	89	79			
COC(=O)Nc1nc2cc(C(=O)c3cccs3)ccc2[nH]1						Active							
C=C(c1ccc(OC)cc1)c1cc(OC)c(OC)c(OC)c1-c1ccc2ccccc2c1	21						46	6	35	15			
C=C(c1ccc(OC)cc1)c1cc(OC)c(OC)c(OC)c1-c1ccc(OC)cc1	40						37	75	72	14			
C=C(c1ccc(OC)cc1)c1cc(OC)c(OC)c(OC)c1-c1ccccc1	49						8	31	11	22			
